According to ChEMBL document CHEMBL4765315, “Discovery of IAP-recruiting BCL-X PROTACs as potent degraders across multiple cancer cell lines” (Eur J Med Chem, 2020):
pIC50: −log10 of the molar value. The source made the active and inactive calls. No cut-off for these calls is given here.

Assays:
[1] = test system: Bcl-2-like protein 1/E3 ubiquitin-protein ligase XIAP (Homo sapiens); assay: Protac activity at BCL-XL/XIAP E3 ligase in human MyLa1929 cells assessed as degradation of BCL-XL by measuring remaining protein at 500 nM measured after 16 hrs by Western blot analysis (reference value: 100%)
[2] = Antiproliferative activity against human MyLa1929 cells assessed as cell viability measured after 72 hrs by MTS assay; format: functional, cell-based; conditions: for pIC50: Homo sapiens, MyLa1929, 72 h, read-out: IC50; for IC50: myla1929
Summary of the method: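 MTS tetrazolium read-out of viability after 72 h continuous exposure. MyLa 1929 seeded at 1×10^5 cells per well; EC50/IC50 fitted from concentration–response curves. For MyLa 1929, values are means of at least two independent experiments.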

MOLT-4 = assay: Antiproliferative activity against human MOLT-4 cells assessed as cell viability measured after 72 hrs by MTS assay; format: functional, cell-based
[3] = target: Protein cereblon/Bcl-2-like protein 1 (Homo sapiens) (UniProt Q07817+Q96SW2); assay: Protac activity at BCL-XL/CRBN in human MyLa1929 cells assessed as degradation of BCL-XL at 0.01 to 3 uM measured after 16 hrs by western blot analysis; format: cell-based; conditions: dose 0.01-3 µM
Summary of the method: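 MyLa 1929 cells treated 16 h with compound (single 500 nM or concentration series), then harvested for immunoblot. Membranes blocked in 5% milk/TBS-Tween, primary antibody overnight at 4 °C, HRP secondary, ECL detection. BCL-XL band normalized to β-actin by densitometry; reported as % protein remaining versus vehicle.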

[4] = Selectivity ratio of IC50 for human platelets to IC50 for human MyLa1929 cells
Summary of the method: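 Platelets were isolated from platelet-rich plasma in acid citrate buffer with PGE1 (1 µM) and apyrase (0.2 units/mL) at final concentration. They were adjusted to 2 × 10^8/mL in HEPES Tyrode's buffer with 10% FBS, PGE1 and apyrase, then treated for 48 h and read by MTS. MyLa 1929 cells (1×10^5 per well) were treated for 72 h and read by MTS, with IC50 from at least two independent experiments. The ratio is platelet IC50 over MyLa 1929 IC50.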

WI-38 = assay: Cytotoxicity against human WI-38 cells assessed as cell viability measured after 72 hrs by MTS assay; format: cell-based; conditions: WI-38, 72 h
Platelet = assay: Cytotoxicity against human platelet assessed as cell viability measured after 48 hrs by MTS assay

Chain of Protein cereblon/Bcl-2-like protein 1 (Homo sapiens) (Q07817 whole entry, looked up): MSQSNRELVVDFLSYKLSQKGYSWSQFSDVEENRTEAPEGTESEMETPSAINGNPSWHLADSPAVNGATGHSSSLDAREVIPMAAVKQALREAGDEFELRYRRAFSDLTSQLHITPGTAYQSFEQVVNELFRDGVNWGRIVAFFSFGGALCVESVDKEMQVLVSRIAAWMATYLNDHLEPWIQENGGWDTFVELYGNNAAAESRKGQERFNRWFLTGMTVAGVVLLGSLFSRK
Chain of Protein cereblon/Bcl-2-like protein 1 (Homo sapiens) (Q96SW2 whole entry, looked up): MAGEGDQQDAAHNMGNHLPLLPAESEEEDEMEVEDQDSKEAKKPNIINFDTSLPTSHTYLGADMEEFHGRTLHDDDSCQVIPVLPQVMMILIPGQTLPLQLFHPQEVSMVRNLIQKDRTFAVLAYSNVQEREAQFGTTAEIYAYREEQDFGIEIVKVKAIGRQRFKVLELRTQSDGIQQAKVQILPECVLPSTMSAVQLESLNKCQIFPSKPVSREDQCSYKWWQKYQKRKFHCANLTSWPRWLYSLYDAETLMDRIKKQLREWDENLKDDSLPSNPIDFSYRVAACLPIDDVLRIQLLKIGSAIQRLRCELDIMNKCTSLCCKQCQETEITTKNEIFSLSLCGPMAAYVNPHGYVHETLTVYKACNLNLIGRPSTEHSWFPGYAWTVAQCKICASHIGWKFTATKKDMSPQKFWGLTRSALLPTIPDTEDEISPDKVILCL

Remaining BCL-XL protein [1] [%] | Compound | pIC50 [2] | also measured
80 | CN[C@@H](C)C(=O)N[C@@H](C(=O)N1CCC[C@H]1c1nc(C(=O)c2cccc(OCCCCC(=O)N3CCN(CC[C@H](CSc4ccccc4)Nc4ccc(S(=O)(=O)NC(=O)c5ccc(N6CCN(CC7=C(c8ccc(Cl)cc8)CCC(C)(C)C7)CC6)cc5)cc4S(=O)(=O)C(F)(F)F)CC3)c2)cs1)C1CCCCC1 | 5.71 | 
59 | CN[C@@H](C)C(=O)N[C@@H](C(=O)N1CCC[C@H]1c1nc(C(=O)c2cccc(OCCOCCOCCOCc3cn(CCCC(=O)N4CCN(CC[C@H](CSc5ccccc5)Nc5ccc(S(=O)(=O)NC(=O)c6ccc(N7CCN(CC8=C(c9ccc(Cl)cc9)CCC(C)(C)C8)CC7)cc6)cc5S(=O)(=O)C(F)(F)F)CC4)nn3)c2)cs1)C1CCCCC1 | 6.83 | 
55 | CN[C@@H](C)C(=O)N[C@@H](C(=O)N1CCC[C@H]1c1nc(C(=O)c2cccc(OCCCC(=O)N3CCN(CC[C@H](CSc4ccccc4)Nc4ccc(S(=O)(=O)NC(=O)c5ccc(N6CCN(CC7=C(c8ccc(Cl)cc8)CCC(C)(C)C7)CC6)cc5)cc4S(=O)(=O)C(F)(F)F)CC3)c2)cs1)C1CCCCC1 | 6.00 | 
31 | CN[C@@H](C)C(=O)N[C@@H](C(=O)N1CCC[C@H]1c1nc(C(=O)c2cccc(OCCOCCOCc3cn(CCCC(=O)N4CCN(CC[C@H](CSc5ccccc5)Nc5ccc(S(=O)(=O)NC(=O)c6ccc(N7CCN(CC8=C(c9ccc(Cl)cc9)CCC(C)(C)C8)CC7)cc6)cc5S(=O)(=O)C(F)(F)F)CC4)nn3)c2)cs1)C1CCCCC1 | 6.80 | 
60 | CN[C@@H](C)C(=O)N[C@@H](C(=O)N1CCC[C@H]1c1nc(C(=O)c2cccc(OCCOCCOCC(=O)N3CCN(CC[C@H](CSc4ccccc4)Nc4ccc(S(=O)(=O)NC(=O)c5ccc(N6CCN(CC7=C(c8ccc(Cl)cc8)CCC(C)(C)C7)CC6)cc5)cc4S(=O)(=O)C(F)(F)F)CC3)c2)cs1)C1CCCCC1 | 6.84 | 
29 | CN[C@@H](C)C(=O)N[C@@H](C(=O)N1CCC[C@H]1c1nc(C(=O)c2cccc(OCCOCCOCCOCCOCC(=O)N3CCN(CC[C@H](CSc4ccccc4)Nc4ccc(S(=O)(=O)NC(=O)c5ccc(N6CCN(CC7=C(c8ccc(Cl)cc8)CCC(C)(C)C7)CC6)cc5)cc4S(=O)(=O)C(F)(F)F)CC3)c2)cs1)C1CCCCC1 | 7.12 | 

The remaining lines, values behind:

Compound | Remaining BCL-XL protein [1] [%] | pIC50 [2] | also measured
O=C1CCC(N2C(=O)c3cccc(NCCOCCOCc4cn(CCCC(=O)N5CCN(CC#Cc6ccc(OCCCc7sc(N8CCc9cccc(C(=O)Nc%10nc%11ccccc%11s%10)c9C8)nc7C(=O)O)c(F)c6)CC5)nn4)c3C2=O)C(=O)N1 (stereo unspecified) |  |  | Activity (MOLT-4): Active; Activity [3]: Active; IC50 [2]: Active
CC1(C)CCC(c2ccc(Cl)cc2)=C(CN2CCN(c3ccc(C(=O)NS(=O)(=O)c4ccc(N[C@H](CCN5CCOCC5)CSc5ccccc5)c(S(=O)(=O)C(F)(F)F)c4)cc3)CC2)C1 [NAVITOCLAX] |  | 7.30 | Ratio IC50 [4]: 137; pIC50 (WI-38): 5.09; pIC50 (Platelet): 6.72
CN[C@@H](C)C(=O)N[C@@H](C(=O)N1CCC[C@H]1c1nc(C(=O)c2cccc(OCCCCCC(=O)N3CCN(CC[C@H](CSc4ccccc4)Nc4ccc(S(=O)(=O)NC(=O)c5ccc(N6CCN(CC7=C(c8ccc(Cl)cc8)CCC(C)(C)C7)CC6)cc5)cc4S(=O)(=O)C(F)(F)F)CC3)c2)cs1)C1CCCCC1 | 104 | < 5.00 | 
CN(CCOCCOCCOCCNc1cccc2c1C(=O)N(C1CCC(=O)NC1=O)C2=O)CC[C@H](CSc1ccccc1)Nc1ccc(S(=O)(=O)NC(=O)c2ccc(N3CCN(CC4=C(c5ccc(Cl)cc5)CCC(C)(C)C4)CC3)cc2)cc1S(=O)(=O)C(F)(F)F (stereo partly specified) |  |  | Activity (MOLT-4): Active; IC50 [2]: Active
CN[C@@H](C)C(=O)N[C@@H](C(=O)N1CCC[C@H]1c1nc(C(=O)c2cccc(OCCCCCCC(=O)N3CCN(CC[C@H](CSc4ccccc4)Nc4ccc(S(=O)(=O)NC(=O)c5ccc(N6CCN(CC7=C(c8ccc(Cl)cc8)CCC(C)(C)C7)CC6)cc5)cc4S(=O)(=O)C(F)(F)F)CC3)c2)cs1)C1CCCCC1 | 108 | < 5.00 | 
CN[C@@H](C)C(=O)N[C@H]1CCO[C@H]2CC(C)(C)[C@@H](C(=O)N[C@@H]3CCCc4cc(O)ccc43)N2C1=O |  | < 5.00 | 
